Experimental data from the EternaBench riboswitch data.

Test system: MS2 coat protein
Assay: apparent Kd, MS2 coat protein; higher = weaker binding; RNA-MaP array; FMN 200 µM where present
Summary of the method: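 Designs on Illumina sequencing-chip clusters, transcribed by stalled E. coli RNA polymerase, were exposed to SNAP-549-labelled MS2 coat protein in doubling steps from 0.7 or 1.5 nM up to 3 µM, without and then with constant ligand. The buffer held 100 mM Tris-HCl pH 7.5, 80 mM KCl, 4 mM MgCl2, BSA, DTT, yeast tRNA and Tween-20. Apparent Kd values are medians of filtered per-cluster binding-curve fits to green signal normalised to red-channel RNA signal and control-cluster median Fmax.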

[1] = designed as: OFF switch for flavin mononucleotide, no ligand
[2] = ligand present: flavin mononucleotide, designed as: OFF switch for flavin mononucleotide
[3] = designed as: ON switch for flavin mononucleotide, no ligand
[4] = ligand present: flavin mononucleotide, designed as: ON switch for flavin mononucleotide

Sequence	apparent Kd [1] [nM]	apparent Kd [2] [nM]	apparent Kd [3] [nM]	apparent Kd [4] [nM]
UCGGCGCGAGGAUAUACGUUUGCGCGUUUUCGUUUUUGCGUACAUGAGGAUCACCCAUGUAGAAGGCGCGCCGC	12.8	18	–	–
UCGGCGCGAGGAUAUACGUUUGCUUUUUAGGGUCGUGGCGUACAUGAGGAUCACCCAUGUAGAAGGCGCGCCGC	16.9	52.7	–	–
UCGUGAAGGAUAGGAUAUGGACAUGAGGAUCACCCAUGUACAUGGGAAUGAAUACUGAAUUUGUACUAGAAGGGUUACAUAAAU	44.4	39.5	–	–
UCGUGGUUAGGAUAUACAUGAGGAUCACCCAUGUGUGGCAGGGAGCGCCGACGGGCUUGUAGAAGGGAUGCGCA	40.4	39.6	–	–
UCGUUUGUACUAGGAUAUACCGACGAAAGAUCAGUAGAAGGAGUAACAGACAUGAGGAUCACCCAUGUAUGGGUCCUUAAACAA	35.8	217	–	–
UCUACAUAGAUUCAUCAAUACAGUAAGGAUAUGAGAUACAUGAGGAUCACCCAUGUGCAUGUGAAUUAGAAGGUACAAUUAACU	15.7	12.8	–	–
UCUGCCGCCGUGAGGAUAUGCCCAAAUAAAAGCGGGCAGAAGGCACAUGAGGAUCACCCAUGUCCCGCGGUUUU	15.8	38.4	–	–
UCUGCCGCCGUGAGGAUAUGCCCGCAAAAACGCGGGCAGAAGGCACAUGAGGAUCACCCAUGUCCCGCGGUUUU	13.9	33.6	–	–
UCUGUUCAAGGAUAUGCGUAAUGUGUUACGGCACAAGGUCUACAUGAGGAUCACCCAUGUAGAAGGUGAUCAGA	20.8	22.4	–	–
UCUUAGUCAGGAUAUACAUGAGGAUCACCCAUGUAAAAUUUUAAUUUAAUUUUAAGGUGUAGAAGGGACCAUUU	30.6	26.2	–	–
UCUUAUUGCAAGGAUAUGCAAAUUAUUUUUUAAGCAGAAGGUGCAACAUGAGGAUCACCCAUGUUUCCGGGCAA	15.3	42.9	–	–
UGAAAUCAUGUAGGAUAUGCAUGGCGAAGCUACGCAGAAGGACAUGAGGAUCACCCAUGUUAUAGCUACCCAGCUCGGUGGCAA	39.6	117	–	–
UGAACAAUGUAGAAGGCCCACAUUUAUAUGUAGGGAGGAUAUACAUGAGGAUCACCCAUGUAAAGAGCAAGAGGAUUUGACAGA	9.49	17.6	–	–
UGACAUAUAUAGAAGGGUAGUAGGGUAUUACAUGAGGAUCACCCAUGUAUUAUAGGAUAUGUAUAAAGUUAUUAUUCAAGUAAA	15.8	13	–	–
UGACCCUGGAAGAGUGUUUAGACAUGAGGAUCACCCAUGUCUGAGGAUAUGCGGCAUCAAUAACAGCAGAAGGCAGACUUGGGU	239	32.7	–	–
UGACCCUGGAUGAGUGUUUAGACAUGAGGAUCACCCAUGUCUGAGGAUAUGCGGCAUCAAUAACAGCAGAAGGCAGACUUGGGU	133	41.2	–	–
UGACGGAGCAGAGGAUAUACAUGAGGAUCACCCAUGUAAGAUCUCCAGGAAACUGGAGAUCAAAUGUAGAAGGCUGCUCCGUCA	18.1	56	–	–
UGACGGAGCUGAGGAUAUAUACAUGAGGAUCACCCAUGUAAGCUCCAGGAAACUGGAGCAAAUGUAUAGAAGGCAGCUCCGUCA	30.3	48	–	–
UGACUCGGAGGAUAUACAUGAGGAUCACCCAUGUUUACUUGCCGCCGAGUAACCUGGUGUAGAAGGUCGAGUGU	17.2	13.7	–	–
UGAGCCUCGUGAGGAUAUACAUGAGGAUCACCCAUGUAAUAAAUCCAACGGAGGAAACUCCGAAUGUAGAAGGCACGAGGCUCA	18.1	64.3	–	–
UGAGGACAUGAGGAUCACCCAUGUAGGCCACAAUCAGGAUAUGCAUUAAGGUACCUAAGAGUAGAAGGGAUUCGAG	–	–	82.1	75.6
UGAGUGCGUGUUAGGAUAUGGUUUGGUAUUUCGGGCUAGAAGGGACAUGAGGAUCACCCAUGUAAUUGAUAGGU	47	53	–	–
UGAUAACAUGUAGGAUAUGCAGCAUUGACCACUGCAGAAGGACAUGAGGAUCACCCAUGUACCCAUACUAUGGGAUCACGCAAU	45.9	195	–	–
UGAUAGGACAGAGGAUAUGCCGAUAGGAUCUACUAUCGAAGAAUCCUCACAUGAGGAUCACCCAUGUAGAAGGCUGUUCUAUCU	8.18	33	–	–
UGAUCGAAAGAUCAUAGAUUCUGCUAGGAUAUGCAGGAGUUGCGCUUUACAUGAGGAUCACCCAUGUAGAAGGAGUAGAGUCUA	6.77	8.88	–	–
UGAUCUAUGUAGAAGGCCCAUAUCUAUAUUUAGGGAGGAUAUACAUGAGGAUCACCCAUGUAUAGAGCUAGUGGACUGGUCAGC	48	69.4	–	–
UGAUCUUACAUGAGGAUCACCCAUGUAGGCCUGUAACUAACCAGAAGGCACGUAGAGUAAAACAGUGAGGAUAUGGAUGACGUA	–	–	22.4	9.35
UGAUUGCCUGUAAGGAUAUCUACGGCCGUUCGCUGGGAGAAGGUACAUGAGGAUCACCCAUGUACAGUCAUGGG	42.9	93.5	–	–

Sequence	apparent Kd [1] [nM]	apparent Kd [2] [nM]	apparent Kd [3] [nM]	apparent Kd [4] [nM]
UGAUUUCAUGUAGGAUAUGCUUGGCGUAGCUACGCAGAAGGACAUGAGGAUCACCCAUGUUUUAGCGUCUGAGUAUAGAUUCUU	35.3	89.7	–	–
UGCAGGUGAGGAUAUGCGGGCGAUUAAACAUAUAAAUGCAAGCAGAAGGCACAUGAGGAUCACCCAUGUAGUCC	26	36.1	–	–
UGCAUGGUAGGAUAUACGGAGCAUUAGGGUUUGUUAUGUGGACAUGAGGAUCACCCAUGUAGAAGGGCCGUGCU	37.3	57.1	–	–
UGCAUGUAAGGAUAUGCAACCUGCGCUCAUUAGCAGGUCAAGCAGAAGGUACAUGAGGAUCACCCAUGUGUCCG	31.2	156	–	–
UGCCCUCUUAAGGAUAUAUUGGACGAGCGACCAAUAGAAGGUGGGACAUGAGGAUCACCCAUGUGCAGACAUCC	23.2	22.7	–	–
UGCCGUGUACAGAAGGGCGACAUGAGGAUCACCCAUGUCUCCUUGUUGGUCGUAGGAUAUGUACCGUGGCUCUCACCUGUGGGA	5.57	6.95	–	–
UGCCUGAGUCGAGGAUAUUAUGGAUCCUCUAAUACAUGAGGAUCACCCAUGUAAUUAAUUAUACAUGAGAAGGUGACUCAGGCU	–	–	529	488
UGCGUUAAGCCCUUAAGUCGUCAACAUGAGGAUCACCCAUGUAGAAGGCAGCGGACGCGGCCGGCUGAGGAUAUACAUGUAGGU	13.3	16.8	–	–
UGCUAGAACCUAGGAUAUCCUAGGUUGGUGGUGCUUGGUGACCGGACAUGAGGAUCACCCAUGUAGGAGAAGGAGGUUGCUAAG	37.8	41.2	–	–
UGCUAGUCAGGAUAUACGUACAUGUCAUUAGACGUGAAGGGACAUGAGGAUCACCCAUGUAGAAGGGACUAGCU	42.4	149	–	–
UGCUGUGGCAGAGGAUAUACUCUAAUAAUCCAUUGCAAAUAGCGAUGGACAUGAGGAUCACCCAUGUAGAAGGCUGUCACAGCA	63.7	137	–	–
UGCUGUGUCAGAGGAUAUCUACUAAUAAUCCAUUGCAAAUAGCGAUGGACAUGAGGAUCACCCAUGUAGAAGGCUGUCACAGCA	110	120	–	–
UGGACCGAGCUGUCGGUUGACUCUAAGGAUAUGACAUGAGGAUCACCCAUGUGGGAUCUAAAUUGUCAGAAGGUGGGUUCUGGG	95	51	–	–
UGGACUGGGCAGAAGGGACAUGAGGAUCACCCAUGUCUUGGGCUACUUCAGUCAGGAUAUGCCCAAUAAAUAUCCGUGCAUCAA	13.3	67.1	–	–
UGGACUGGGCAGAAGGGACAUGAGGAUCACCCAUGUCUUGGGCUACUUCAGUCAGGAUAUGCCCAUUGAAUAUCCGAGCAUCAA	13.7	77.4	–	–
UGGGCCUCGUGAGGAUAUACAUGAGGAUCACCCAUGUAAUAAAGUGAACGGAGGAAACUCCGAAUGUAGAAGGCACGAGGCUCA	19.5	147	–	–
UGGGUAAAUGUAGGAUAUCCAUAUUAAUAAUAUGGAGAAGGACAUGAGGAUCACCCAUGUACAGGGAAUUACCCAUUUCCUCUC	80.1	287	–	–
UGGUACAUGAGGAUCACCCAUGUAAGAGCCCUCAUGCGAUGUAGAAGGAUAAUGCGAGUAGUGCUAUAGGAUAUACAUGAGUUU	225	207	–	–
UGGUACAUGGGAGGAUAUCCUCAAGAACAUGAGGAUCACCCAUGUAAUUAUAAGCCGAAAGGCAUGGAGAAGGCCCAUGUACCU	–	–	66.4	16
UGGUACAUGGGAGGAUAUCCUCAUGAGACAUGAGGAUCACCCAUGUAUUAUAAGCCGAAAGGCAAGGAGAAGGCCCAUGUACCU	–	–	90.2	19.5
UGGUACAUGGGAGGAUAUGGGUUGAUAACAUGAGGAUCACCCAUGUUAAAAUGCCGAAAGGCAAACUAGAAGGCCCAUGUACCU	–	–	443	32.2
UGGUACUAGGGAGGAUAUGGGAAGAUACAUGAGGAUCACCCAUGUUUAAGAAGGCCGAGAGGCAACUAGAAGGCCCUAGUACCU	–	–	396	16
UGGUACUAGGGAGGAUAUGGGAAGAUACAUGAGGAUCACCCAUGUUUAAGAAUGCCGAGAGCCAACUAGAAGGCCCUAGUACCU	–	–	120	16.7
UGGUACUAGGGAGGAUAUGGGAAGAUACAUGAGGAUCACCCAUGUUUAAGAAUGCCGAGAGGCAAAUAGAAGGCCCUAGUACCU	–	–	658	85.4
UGGUACUAGGGAGGAUAUGGGAAGAUACAUGAGGAUCACCCAUGUUUAAGAAUGCCGAGAGGCAACUAGAAGGACCUAGUACCU	–	–	896	63.6
UGGUACUAGGGAGGAUAUGGGAAGAUACAUGAGGAUCACCCAUGUUUAAGAAUGCCGAGAGGCAACUAGAAGGCCCUAGUAACU	–	–	461	20.2
UGGUACUAGGGAGGAUAUGGGAAGAUACAUGAGGAUCACCCAUGUUUAAGAAUGCCGAGCGGCAACUAGAAGGCCCUAGUACCU	–	–	479	20.8
